Reference: BindingDB's records for doi:10.1021/acsmedchemlett.8b00442 (University of Helsinki, 2018)

Target: T1, Phosphatidylserine lipase ABHD16A (Homo sapiens, UniProt O95870)
T1 sequence (O95870 whole entry): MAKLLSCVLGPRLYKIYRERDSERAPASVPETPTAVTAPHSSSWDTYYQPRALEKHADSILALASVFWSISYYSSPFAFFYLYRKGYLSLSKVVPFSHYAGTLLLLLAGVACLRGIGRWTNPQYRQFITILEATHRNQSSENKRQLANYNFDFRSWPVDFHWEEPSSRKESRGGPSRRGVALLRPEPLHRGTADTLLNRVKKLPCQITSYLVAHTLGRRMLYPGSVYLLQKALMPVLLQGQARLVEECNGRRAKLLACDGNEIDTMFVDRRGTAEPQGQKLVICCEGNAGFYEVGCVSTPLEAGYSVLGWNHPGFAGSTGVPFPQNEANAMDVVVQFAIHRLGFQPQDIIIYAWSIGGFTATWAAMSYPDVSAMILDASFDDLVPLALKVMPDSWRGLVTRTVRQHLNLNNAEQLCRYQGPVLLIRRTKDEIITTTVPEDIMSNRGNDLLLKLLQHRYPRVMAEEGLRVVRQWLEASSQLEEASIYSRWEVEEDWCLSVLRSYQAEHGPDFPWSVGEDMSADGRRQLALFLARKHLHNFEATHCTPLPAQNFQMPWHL
Test: Inhibition of ABHD16A (unknown origin)
In short: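 Lysates of HEK293 cells transiently overexpressing human ABHD16A were pretreated for 30 min with DMSO (control) or inhibitor. 1-LG substrate (25 µM final) was then added, and liberated glycerol was measured. Screening was at 10 µM as % control activity (n=2-3). Dose-response used 0.1-100 µM, duplicate wells from two independent experiments, giving IC50.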

COc1nn(-c2ccc(F)cc2)c(=O)o1
IC50: 32 nM
